The text below walks through data of ChEMBL document CHEMBL4428065, “Fulvestrant-3 Boronic Acid (ZB716): An Orally Bioavailable Selective Estrogen Receptor Downregulator (SERD)” (J Med Chem, 2016).

By AUC is commonly meant the area under the concentration-time curve, a measure of exposure. A lower AUC goes with less exposure. The half-life is the time in which the quantity being followed falls by half. A lower half-life goes with rapid decline. As a reminder, the Cmax is the highest concentration seen after dosing. Usually IC50 stands for the point on the concentration scale where inhibition reaches its midpoint.

Activity calls are given as the source filed them. The rule behind the calls is not given here.

Data set [1] can be described thus: AUC in C57BL/6 mouse at 8.3 mg/kg, sc by HPLC-MS/MS analysis. The data set is classed as ADME, organism-based. The settings on record: in vivo.
Data set [2] has as its target T1, Estrogen receptor (Homo sapiens) (UniProt P03372).
T1 sequence (whole entry): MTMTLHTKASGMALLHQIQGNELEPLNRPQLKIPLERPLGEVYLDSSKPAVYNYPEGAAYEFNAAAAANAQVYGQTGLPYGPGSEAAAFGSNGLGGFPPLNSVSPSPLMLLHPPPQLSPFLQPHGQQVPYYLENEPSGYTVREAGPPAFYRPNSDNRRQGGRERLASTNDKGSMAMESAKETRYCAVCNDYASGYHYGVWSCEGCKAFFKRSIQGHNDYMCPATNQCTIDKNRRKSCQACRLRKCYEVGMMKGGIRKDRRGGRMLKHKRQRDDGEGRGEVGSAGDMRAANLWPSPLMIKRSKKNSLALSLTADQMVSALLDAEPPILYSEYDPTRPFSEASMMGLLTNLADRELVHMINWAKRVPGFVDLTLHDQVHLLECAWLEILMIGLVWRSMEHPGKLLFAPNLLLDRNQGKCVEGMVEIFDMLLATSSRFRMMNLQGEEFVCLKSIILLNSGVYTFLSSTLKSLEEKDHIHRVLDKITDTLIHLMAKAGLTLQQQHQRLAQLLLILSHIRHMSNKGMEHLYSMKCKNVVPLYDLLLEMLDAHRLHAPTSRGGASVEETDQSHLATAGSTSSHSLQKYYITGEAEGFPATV
The data set is described as follows: (§1) Downregulation of ER-alpha expression in human tamoxifen-resistant T47D cells over-expressing PKC-alpha measured after 5 days by Western blot analysis. It counts as cell-based. A general note: A western blot detects proteins with antibodies after separation by electrophoresis.

A short description of data set [3]: Half life in C57BL/6 mouse at 8.3 mg/kg, sc by HPLC-MS/MS analysis. The settings on record: in vivo. The data set is classed as ADME, organism-based.
Data set [4] in a line: Cmax in C57BL/6 mouse at 8.3 mg/kg, sc by HPLC-MS/MS analysis. The settings on record: in vivo. The data set is classed as ADME, organism-based. Also noted: dose 8.3 mg/kg, route subcutaneous.
The test system of data set [5] is MCF7. The data set is described as follows: Antiproliferative activity against human MCF7 cells after 5 days by coulter counter analysis. The settings on record: MCF7, 120 h. It counts as functional, cell-based. In a few lines:
(§2)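 Cells were plated at 50000/well in 5% FBS phenol red-free DMEM. The tamoxifen-resistant line came from prolonged 4-hydroxytamoxifen exposure of MCF-7. Cells were treated 5 days at six concentrations from 10−10 to 10−5 M, with DMSO vehicle. Viable cells were counted by Coulter counter, survival expressed relative to vehicle, and IC50 taken from dose-response curves.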

For data set [6], the system named is MCF7. The data set is described as follows: Antiproliferative activity against human tamoxifen-resistant MCF7 cells after 5 days by coulter counter analysis. It counts as functional, cell-based. The settings on record: MCF7, 120 h. In a few lines: as §2
The target in data set [7] is T1, Estrogen receptor (Homo sapiens). The data set is described as follows: (§3) Downregulation of ER-alpha expression in human T47D cells measured after 5 days by Western blot analysis. It counts as cell-based.
For data set [8], the system named is T47D. The data set is described as follows: Antiproliferative activity against human T47D cells after 5 days by coulter counter analysis. The data set is classed as functional, cell-based. The following applies: 120 h. In short, it runs like this: (§4)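 Cells plated at 50000/well in 5% FBS phenol red-free DMEM; treated with six concentrations from 10−10 to 10−5 M for 5 days, DMSO vehicle controls. Viable cells counted by Coulter counter; survival ratio = treated/vehicle viable cells (control 100%). IC50 derived from dose–response curves. Cultures at 37 °C, 5% CO2.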

The test system of data set [9] is T47D. The data set is described as follows: Antiproliferative activity against human tamoxifen-resistant T47D cells over-expressing PKC-alpha after 5 days by coulter counter analysis. It counts as functional, cell-based. The settings on record: 120 h. In short, it runs like this:
as §4

For data set [10], the target named is T1, Estrogen receptor (Homo sapiens). The data set is described as follows: Antiestrogenic activity at estrogen receptor in human T47D-KBluc cells assessed as inhibition of estradiol activity by luciferase reporter gene assay relative to estradiol control. It counts as cell-based. In short, it runs like this:
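T47D-kb-Luc cells stably carry an ERE-driven firefly luciferase. Antagonism was read as inhibition of the signal induced by 0.01 nM estradiol, testing 0.1, 1 and 10 nM. Luminescence was normalized to the estradiol control, run in quadruplicate in at least three separate experiments, and given as mean ± SD.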
Background: A reporter such as luciferase makes a cellular process visible.

The target of data set [11] is T2, Estrogen receptor (Homo sapiens, UniProt P03372).
T2 sequence (P03372 whole entry): T1 sequence (whole entry)
The description is as §1. The data set is classed as cell-based.

In data set [12] the target is T1, Estrogen receptor (Homo sapiens). The data set is described as follows: Antagonistic activity at estrogen receptor in human MCF7 cells assessed as suppression of EGR3 expression at 10^-8 to 10^-7 M measured after 48 hrs by real-time PCR analysis. The data set is classed as cell-based. In short, it runs like this: (§5)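 MCF-7 cells were seeded in DMEM with 5% FBS, then switched to phenol red-free DMEM with 5% charcoal-stripped FBS for 48 h. They were treated 48 h with vehicle, E2, or test compound + E2. Expression was measured by real-time PCR, with fold change calculated by 2^−ΔΔCt normalized to five reference genes (18S rRNA, HPRT1, RPL13A, GAPDH, ACTB).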

Data set [13] has as its target T2, Estrogen receptor. The data set is described as follows: Displacement of fluoromone ligand from recombinant ER-alpha (unknown origin) by LanthaScreen TR-FRET assay. In a few lines:
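Competitive TR-FRET binding with recombinant ERα, in which test compound displaces a fluormone tracer. Six to ten concentrations spanning the IC50 were tested in quadruplicate, and IC50 was taken from the competition curves.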
(In general: TR-FRET usually uses a lanthanide donor and a delayed reading to cut background.)

Data set [14] can be described thus: AUC in C57BL/6 mouse at 8.3 mg/kg administered through oral gavage by HPLC-MS/MS analysis. The following applies: in vivo. The data set is classed as ADME, organism-based. In a few lines: (§6)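 Female C57BL/6 mice, n = 5, given a single 8.3 mg/kg oral gavage in PBS/ethanol. Orbital sinus blood was drawn into EDTA at 1, 3, 6, 24 and 48 h, with each group sampled once. Analysis by UPLC-MS/MS on a C18 column with a water/acetonitrile 0.05% formic acid gradient.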

In data set [15] the target is T2, Estrogen receptor. The description is as §3. It counts as cell-based.
Data set [16] concerns the target T1, Estrogen receptor (Homo sapiens). The data set is described as follows: Antagonistic activity at estrogen receptor in human MCF7 cells assessed as suppression of PDZK1 expression 10^-8 to 10^-7 M measured after 48 hrs by real-time PCR analysis. The data set is classed as cell-based. In short, it runs like this: as §5
For data set [17] the target is unchanged. The data set is described as follows: Antagonistic activity at estrogen receptor in human MCF7 cells assessed as suppression of WISP1 expression 10^-8 to 10^-7 M measured after 48 hrs by real-time PCR analysis. The data set is classed as cell-based. In short, it runs like this: as §5
The target is the same in data set [18]. The data set is described as follows: Antagonistic activity at estrogen receptor in human MCF7 cells assessed as suppression of TFF1 expression 10^-8 to 10^-7 M measured after 48 hrs by real-time PCR analysis. It counts as cell-based. In a few lines: as §5
The nature of data set [19]: Half life in C57BL/6 mouse at 8.3 mg/kg administered through oral gavage by HPLC-MS/MS analysis. The following applies: in vivo. It counts as ADME, organism-based. In a few lines:
as §6

Data set [20] is described as follows: Cmax in C57BL/6 mouse at 8.3 mg/kg administered through oral gavage by HPLC-MS/MS analysis. The settings on record: in vivo. Details: dose 8.3 mg/kg, route oral. The data set is classed as ADME, organism-based. In short, it runs like this:
as §6

Data set [21] deals with T1, Estrogen receptor (Homo sapiens). The data set is described as follows: Antagonistic activity at estrogen receptor in human MCF7 cells assessed as suppression of PGR expression 10^-8 to 10^-7 M measured after 48 hrs by real-time PCR analysis. The data set is classed as cell-based. In short, it runs like this:
as §5

In the case of `C[C@]12CC[C@@H]3c4ccc(O)cc4C[C@@H](CCCCCCCCC[S+]([O-])CCCC(F)(F)C(F)(F)F)[C@H]3[C@@H]1CC[C@@H]2O` (stereo not given in full) [FULVESTRANT], the AUC in data set [1] is 158 ng·h/mL. In addition, the inhibition result in data set [2], in data set [7] and in data set [10] was “Dose-dependent effect” in each case. The molecule also gave a half-life in [3] of 14 h. Besides, the Cmax in [4] worked out at 15.2 ng/mL. Besides, the IC50 in the data set with MCF7 [5] turned out to be 1.5 nM; with MCF7 [6] it was 44 nM; with T47D [8] it was 1.2 nM; in the data set with T47D [9], 42 nM.
`CC/C(=C(\c1ccc(O)cc1)c1ccc(OCCN(C)C)cc1)c1ccccc1` [AFIMOXIFENE]: the results for the IC50 in the data set on T47D [8] and in the data set on T47D [9] were 24 nM and 540 nM, respectively.
For the molecule `C[C@]12CC[C@@H]3c4ccc(B(O)O)cc4C[C@@H](CCCCCCCCC[S+]([O-])CCCC(F)(F)C(F)(F)F)[C@H]3[C@@H]1CC[C@@H]2O` (stereo not given in full) [ZB-716], the half-maximal inhibitory concentration (IC50) came out at 12.7 nM on Estrogen receptor [11]; 3.2 nM in the data set on MCF7 [5]; 69 nM in the data set on MCF7 [6]; 4.1 nM at Estrogen receptor [13]; 7.8 nM against Estrogen receptor [15]; 6.1 nM in the data set with T47D [8]. The molecule further gave an IC50 in the data set with T47D [9] of 37 nM. Also, the inhibition result in data set [2], in data set [7] and in data set [10] was “Dose-dependent effect” in each case. Moreover, the inhibition result in data set [12], in data set [16], in [17], in [18] and in data set [21] was “Active” in each case. The same molecule returned an AUC in data set [14] of 2547.1 ng·h/mL. In data set [19], this molecule returned a t1/2 of 23.5 h. The molecule also registered a Cmax in data set [20] of 169.8 ng/mL.
